{"data": "Assay results pooled from the literature", "rep main protease": "Replicase polyprotein 1ab, main protease (rep, Porcine epidemic diarrhea virus, UniProt P0C6Y4)", "SLC6A4": "Sodium-dependent serotonin transporter (SLC6A4, Homo sapiens, UniProt P31645)", "rep papain-like protease": "Replicase polyprotein 1ab, papain-like protease (rep, Porcine epidemic diarrhea virus, UniProt P0C6Y4)"}
{"SMILES": "COc1cc(CNC(=O)c2ccco2)cc(Br)c1OC", "target": "rep main protease", "assay": "enzyme activity, inhibitor, FRET", "setting": "10 µM", "quantity": "inhibition", "value": "64.9%"}
{"SMILES": "COc1cc(-c2cc(C(C)=O)n3ccccc23)c(OC)cc1Cn1ccnc1", "target": "Bromodomain adjacent to zinc finger domain protein 2B, bromodomain (BAZ2B, Homo sapiens, UniProt Q9UIF8)", "assay": "thermal stability, DSF", "quantity": "ΔTm", "value": "2.1 °C"}
{"SMILES": "COc1cc(CNC(=O)CC(c2ccc(Cl)cc2)C(C)C)cc(Br)c1OC (stereo not drawn)", "target": "rep main protease", "assay": "enzyme activity, inhibitor, FRET", "setting": "10 µM", "quantity": "inhibition", "value": "33%"}
{"SMILES": "CCOC(=O)[C@@]12C[C@@H]1[C@@H](n1ccc3c(NCCCCCc4ccccc4)nc(C#Cc4ccccc4)nc31)[C@H](O)[C@@H]2O", "target": "SLC6A4", "assay": "ligand displacement, radioligand", "setting": "10 µM", "quantity": "inhibition", "value": "29%"}
{"SMILES": "Cc1cc(O)c(-c2ccc([C@@H](C)CN(C)C)cc2)c2c1[nH]c(=O)c1sccc12", "target": "Calcium/calmodulin-dependent protein kinase type 1D (CAMK1D, Homo sapiens, UniProt Q8IU85)", "assay": "cell-free assay, inhibitor", "setting": "0.1 µM, lysate", "quantity": "inhibition", "value": "-8.71%"}
{"SMILES": "N#CC[C@@]12C[C@@H]1[C@@H](n1cnc3c(NCCCCCCc4ccccc4)nc(I)nc31)[C@H](O)[C@@H]2O", "target": "SLC6A4", "assay": "ligand displacement, radioligand", "setting": "10 µM", "quantity": "inhibition", "value": "56%"}
{"SMILES": "C1=C/COCc2cc(ccc2OCCN2CCCC2)Nc2nccc(n2)-c2cccc(c2)COC/1", "target": "Serine/threonine-protein kinase Nek2 (NEK2, Homo sapiens, UniProt P51955)", "assay": "binding", "setting": "0.1 µM", "quantity": "remaining binding", "value": "75%"}
{"SMILES": "CCCCC(=O)Nc1ccc(-c2ccc3ncn(CCC)c(=O)c3c2)cn1", "target": "BDNF/NT-3 growth factors receptor (NTRK2, Homo sapiens, UniProt Q16620)", "assay": "binding, competition with immobilised ligand", "setting": "0.5 µM", "quantity": "remaining binding", "value": "100%"}
{"SMILES": "CCOC(=O)[C@@]12C[C@@H]1[C@@H](n1cnc3c(NCCCCCCc4ccccc4)nc(I)nc31)[C@H](O)[C@@H]2O", "target": "SLC6A4", "assay": "ligand displacement, radioligand", "setting": "10 µM", "quantity": "inhibition", "value": "68%"}
{"SMILES": "O=C(NCc1cc(O)c(O)c(Br)c1)c1cccc(C(F)(F)F)c1", "target": "rep papain-like protease", "assay": "enzyme activity, inhibitor, FRET", "setting": "10 µM", "quantity": "inhibition", "value": "102%"}
{"SMILES": "CCCCC[C@H](O)/C=C/[C@H]1[C@H](O)CC(=O)[C@@H]1C/C=C\\CCCC(=O)O", "target": "Prostaglandin E2 receptor EP1 subtype (PTGER1, Homo sapiens, UniProt P34995)", "assay": "inositol phosphate, agonist, TR-FRET", "test system": "AD293", "setting": "1 h", "quantity": "Emax", "value": "99.9%"}
{"SMILES": "O=C(NCc1cc(O)c(O)c(Br)c1)c1ccncc1Cl", "target": "rep papain-like protease", "assay": "enzyme activity, inhibitor, FRET", "setting": "10 µM", "quantity": "inhibition", "value": "44.4%"}
{"SMILES": "N#CC[C@@]12C[C@@H]1[C@@H](n1cnc3c(NC4CC4)nc(C#Cc4ccc(Cl)s4)nc31)[C@H](O)[C@@H]2O", "target": "SLC6A4", "assay": "ligand displacement, radioligand", "setting": "10 µM", "quantity": "inhibition", "value": "15%"}
{"SMILES": "COc1cc(CNC(=O)c2ccc(OC(F)(F)F)cc2)cc(Br)c1OC", "target": "rep papain-like protease", "assay": "enzyme activity, inhibitor, FRET", "setting": "10 µM", "quantity": "inhibition", "value": "10.8%"}
{"SMILES": "CCOC(=O)[C@@]12C[C@@H]1[C@@H](n1cnc3c(Nc4ccccc4)nc(C#Cc4ccc(Cl)s4)nc31)[C@H](O)[C@@H]2O", "target": "SLC6A4", "assay": "ligand displacement, radioligand", "setting": "10 µM", "quantity": "inhibition", "value": "20%"}
